Laboratory results taken from article PMC12011195 (ACS chemical biology, 2024).

What was measured:
[1] = system: FXN mRNA in GM15850 cells; assay: Co-treatment of SynGRs with BET-binding ligands, FXN mRNA in GM15850 cells; type: cell-based, human; conditions: SynGR1 1 h, then ligand 0.5 μM for 23 h
Outline: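 Patient-derived GM15850 lymphoblasts in RPMI with 15% FBS; compounds dissolved in DMSO. Test compound (1 mM stock, increasing concentrations) added for 1 h, then pan-BET, BD1- or BD2-selective BET ligand at 0.5 μM for 23 h. RNA purified with DNase treatment; cDNA from 400 ng RNA; SYBR qPCR on 100 ng cDNA with FXN and TBP primers; normalised to 0.1% DMSO control.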

[2] = system: FXN expression in patient-derived cells; conditions: wide array of patient-derived cells; cited from earlier work

Row | SMILES | effect of co-treatment with BET ligand on FXN expression activity of SynGR1 [1] | FXN protein levels [2]
1 | COCc1nc2cnc3cc(-c4c(C)noc4C)c(OC[C@H]4CCNC4)cc3c2n1[C@H](C)c1ccccc1 [GSK778] | further stimulated the activity | –
2 | Cc1sc2c(c1C)C(c1ccc(Cl)cc1)=N[C@@H](CC(=O)NCCOCCOCCOCCOCCOCCOCCC(=O)NCCCN(C)CCCNC(=O)CCNC(=O)c1nc(NC(=O)CCNC(=O)c3cc(NC(=O)c4nc(NC(=O)CCNC(=O)c5cc(NC(=O)c6nccn6C)cn5C)cn4C)cn3C)cn1C)c1nnc(C)n1-2 [SynGR1] | – | restoring FXN protein levels
